Assay results: ChEMBL document CHEMBL3758168, “Hybrid triazoles: Design and synthesis as potential dual inhibitor of growth and efflux inhibition in tuberculosis” (Eur J Med Chem, 2016)
≈ marks a conversion by molar mass, not a printed value.

Assays:
Format in all cases: functional
[1] = tested on: Mycobacterium tuberculosis; assay: Antibacterial activity against Mycobacterium tuberculosis H37Rv ATCC 27294T assessed as ethidium bromide MIC at 256 ug/ml after 7 days by microdilution checkerboard assay; conditions: 168 h
Outline: (§1)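 Two-dimensional checkerboard in H37Rv at 10^5 CFU/ml in MB7H9/OADC. Partner drug (amikacin, EtBr, isoniazid, ofloxacin or rifampin) two-fold serially diluted across columns 3-11. Test compound two-fold serially diluted down rows 2-6. Plates incubated 7 days at 37 °C, then MTT added overnight. […] Run in triplicate.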

[2] = tested on: Mycobacterium tuberculosis; assay: Antibacterial activity against Mycobacterium tuberculosis H37Rv ATCC 27294T assessed as ofloxacin MIC at 8 ug/ml after 7 days by microdilution checkerboard assay; conditions: 168 h; outline: as §1
[3] = tested on: Mycobacterium tuberculosis; assay: Antibacterial activity against Mycobacterium tuberculosis H37Rv ATCC 27294T assessed as isoniazid MIC at 256 ug/ml after 7 days by microdilution checkerboard assay; conditions: 168 h; outline: as §1
[4] = tested on: Mycobacterium tuberculosis; assay: Antibacterial activity against Mycobacterium tuberculosis H37Rv ATCC 27294T assessed as rifampin MIC at 256 ug/ml after 7 days by microdilution checkerboard assay; conditions: 168 h
Outline: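 M. tuberculosis H37Rv grown in MB7H9 + 10% OADC at 37 °C to OD600 0.8; plates inoculated at 10^5 CFU/ml. Rifampicin two-fold serially diluted across columns, test compound two-fold diluted down rows (two-dimensional checkerboard). Sealed, 37 °C for seven days, then MTT added and incubated overnight. MIC read as no colour change. Triplicate.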

[5] = tested on: Mycobacterium tuberculosis; assay: Antibacterial activity against Mycobacterium tuberculosis H37Rv ATCC 27294T assessed as ethidium bromide MIC at 128 ug/ml after 7 days by microdilution checkerboard assay; conditions: 168 h; outline: as §1
[6] = tested on: Mycolicibacterium smegmatis; assay: Anti-tubercular activity against Mycobacterium smegmatis MC2 155 ATCC 700084 after 3 days by microdilution method; conditions: MC2 155 ATCC 700084, 72 h
Outline: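 M. smegmatis mc2155 grown in MB7H9 + 10% OADC at 37 °C with shaking to OD600 0.8. Inoculum set to 0.5 McFarland, diluted 1:100, and mixed 1:1 with two-fold serial dilutions in MB7H9. Plates incubated 3 days at 37 °C with growth and sterility controls. MIC taken as the lowest concentration with no visible growth.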

[7] = tested on: Mycobacterium tuberculosis; assay: Antibacterial activity against Mycobacterium tuberculosis H37Rv ATCC 27294T assessed as ofloxacin MIC at 4 ug/ml after 7 days by microdilution checkerboard assay; conditions: 168 h; outline: as §1
[8] = tested on: Mycobacterium tuberculosis; assay: Antibacterial activity against Mycobacterium tuberculosis H37Rv ATCC 27294T assessed as amikacin MIC at 4 ug/ml after 7 days by microdilution checkerboard assay; conditions: 168 h; outline: as §1
[9] = tested on: Mycobacterium tuberculosis; assay: Anti-tubercular activity against Mycobacterium tuberculosis H37Rv ATCC 27294T after 7 days by mircodilution method; conditions: 168 h
Outline: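 H37Rv grown static in MB7H9 + 10% OADC at 37 °C to OD600 0.8, then diluted to about 10^5 cells/ml. Mixed 1:1 with two-fold serial dilutions in MB7H9/OADC and incubated 7 days at 37 °C. MTT added to final 2.5% and plates incubated overnight. MIC is the lowest concentration with no colour change. Run in triplicate.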

[10] = tested on: Mycobacterium tuberculosis; assay: Antibacterial activity against Mycobacterium tuberculosis H37Rv ATCC 27294T assessed as ofloxacin MIC at 32 ug/ml after 7 days by microdilution checkerboard assay; conditions: 168 h; outline: as §1
[11] = tested on: Mycobacterium tuberculosis; assay: Antibacterial activity against Mycobacterium tuberculosis H37Rv ATCC 27294T assessed as ofloxacin MIC at 16 ug/ml after 7 days by microdilution checkerboard assay; conditions: 168 h; outline: as §1

COc1ccc(CCN(C)CCCC(C#N)(c2ccc(OC)c(OC)c2)C(C)C)cc1OC (stereo unspecified)
MIC [1]: 0.781 µg/mL
MIC [2]: 2 µg/mL
MIC [3]: 0.0125 µg/mL
MIC [4]: 0.125 µg/mL
MIC [5]: 3.12 µg/mL
MIC [6]: 776 µg/mL (≈ 1710 µM)
MIC [7]: 2 µg/mL
MIC [8]: 2 µg/mL
MIC [9]: 128 µg/mL (≈ 282 µM)
MIC [10]: 2 µg/mL
MIC [11]: 2 µg/mL
